Test results: ChEMBL document CHEMBL4350954, “Identification of Thienopyrimidine Scaffold as an Inhibitor of the ABC Transport Protein ABCC1 (MRP1) and Related Transporters Using a Combined Virtual Screening Approach” (J Med Chem, 2019); call rule not given here

How the values were obtained:
[1] = biological target: T1, ATP-dependent translocase ABCB1 (Homo sapiens, UniProt P08183); test: Inhibition of ABCB1 in human A2780/ADR cells preincubated for 30 mins followed by calcein AM addition and measured at 60 secs time interval by fluorescence assay; format: cell-based
[2] = biological target: T1, ATP-dependent translocase ABCB1; test: Reversal of ABCB1 (unknown origin)-mediated multidrug resistance in MDCK2 cells co-expressing MDR1 (unknown origin) assessed as resistance factor by measuring [GI50(resistant cell line without or with compound)/ GI50(sensitive cell line)] at 5 uM incubated for 72 hrs by MTT assay (reference value: 17); format: cell-based
Procedure, shortened: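 MDR reversal assay with daunorubicin at 10 nM–10 µM, alone or with test compound at 0.5, 1, 5 or 10 µM. Resistant cells were ABCB1-overexpressing A2780/ADR or MDCK II MDR1, with sensitive A2780 or MDCK II cells as comparators. Resistance factor = resistant GI50 / sensitive GI50. EC50 was derived from resistance factors versus modulator concentration. Values are from ≥3 experiments in duplicate ± SEM.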

[3] = biological target: T1, ATP-dependent translocase ABCB1; test: Competitive inhibition of ABCB1-mediated calcein-AM transport in human A2780/ADR cells at 0.056 to 0.316 uM by Lineweaver-Burk plot analysis; format: cell-based
Procedure, shortened: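 Kinetic study of calcein AM transport by Lineweaver-Burk analysis. ABCC1 was studied in H69AR cells with calcein AM at 0.25, 0.3, 0.45, 0.6 and 0.8 µM and inhibitor at 0.316, 0.562, 1.00 and 1.78 µM plus a zero control. ABCB1 was studied in A2780/ADR cells with calcein AM at 0.2–0.8 µM and inhibitor at 0.056, 0.100, 0.178 and 0.316 µM plus a zero control.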

ABCC1 (MRP1) = test: Therapeutic index, ratio of GI50 for human H69AR cells to IC50 for ABCC1 in human H69AR cells; format: toxicity, cell-based; settings: read-out: TI
Procedure, shortened: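 Therapeutic ratio = GI50 from the MTT cytotoxicity assay / IC50 from the inhibition assay in the same cell line. The cell lines were H69AR (calcein AM, ABCC1), A2780/ADR (calcein AM, ABCB1) and MDCK II BCRP (pheophorbide A, ABCG2).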

T1 sequence (P08183 whole entry): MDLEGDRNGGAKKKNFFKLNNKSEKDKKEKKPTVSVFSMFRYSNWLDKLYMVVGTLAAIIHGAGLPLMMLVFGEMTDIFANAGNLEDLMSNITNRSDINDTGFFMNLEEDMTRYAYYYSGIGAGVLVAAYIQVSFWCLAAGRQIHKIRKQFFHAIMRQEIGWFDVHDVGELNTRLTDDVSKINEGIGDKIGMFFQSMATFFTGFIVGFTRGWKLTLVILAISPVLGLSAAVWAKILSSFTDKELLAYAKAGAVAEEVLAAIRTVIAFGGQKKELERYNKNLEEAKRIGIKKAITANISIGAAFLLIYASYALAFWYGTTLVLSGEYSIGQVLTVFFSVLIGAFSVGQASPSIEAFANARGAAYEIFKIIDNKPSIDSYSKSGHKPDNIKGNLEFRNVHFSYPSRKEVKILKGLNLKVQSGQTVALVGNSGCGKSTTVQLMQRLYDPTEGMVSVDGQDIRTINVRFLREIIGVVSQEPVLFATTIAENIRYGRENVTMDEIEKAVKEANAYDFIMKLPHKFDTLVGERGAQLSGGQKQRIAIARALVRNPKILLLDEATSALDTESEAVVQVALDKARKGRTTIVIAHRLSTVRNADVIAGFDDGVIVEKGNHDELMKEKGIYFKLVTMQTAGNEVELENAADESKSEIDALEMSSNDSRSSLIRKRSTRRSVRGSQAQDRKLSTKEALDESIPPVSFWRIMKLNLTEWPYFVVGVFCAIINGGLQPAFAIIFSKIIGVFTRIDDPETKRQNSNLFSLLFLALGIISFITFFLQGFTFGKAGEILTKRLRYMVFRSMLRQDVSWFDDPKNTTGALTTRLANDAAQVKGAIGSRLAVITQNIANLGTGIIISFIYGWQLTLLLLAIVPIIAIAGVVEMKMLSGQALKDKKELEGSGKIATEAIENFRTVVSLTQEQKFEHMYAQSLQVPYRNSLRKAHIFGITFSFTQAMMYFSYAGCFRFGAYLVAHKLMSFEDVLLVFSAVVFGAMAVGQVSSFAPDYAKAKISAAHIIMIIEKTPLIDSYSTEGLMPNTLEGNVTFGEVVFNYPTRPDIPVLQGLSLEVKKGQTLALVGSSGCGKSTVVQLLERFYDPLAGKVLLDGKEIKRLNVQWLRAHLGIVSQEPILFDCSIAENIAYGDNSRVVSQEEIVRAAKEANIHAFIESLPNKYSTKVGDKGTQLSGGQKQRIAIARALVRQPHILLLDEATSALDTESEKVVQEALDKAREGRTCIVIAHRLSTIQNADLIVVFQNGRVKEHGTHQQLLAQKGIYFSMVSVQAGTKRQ

IC50 [1]: 1730 nM
RatioGI50 [2]: 0.9
inhibition (INH) [3]: Active
Structure (SMILES): CC1CCc2c(sc3nc(-c4cccnc4)nc(N4CCN(C(C(N)=O)c5ccccc5)CC4)c23)C1 (centres undefined)
selectivity ratio (ABCC1 (MRP1)): 11.3
